Assay results from ChEMBL document CHEMBL4402610 (J Med Chem, 2020).

Key:
[1] = molecular target: Protease (Human immunodeficiency virus 1, UniProt Q9YQ12); test: Inhibition of HIV-1 protease
[2] = test system: Human immunodeficiency virus 1; test: Antiviral activity against HIV1 LAI infected in human MT2 cells; type: functional, organism-based; conditions: Human immunodeficiency virus 1, M:B_Lai
[3] = test system: Human immunodeficiency virus 1; test: Antiviral activity against HIV1 NL4-3 infected in human MT4 cells assessed as reduction in p24 Gag protein production; type: functional, organism-based; conditions: Human immunodeficiency virus 1, NL4-3, MT4
[4] = test system: Human immunodeficiency virus 1; test: Antiviral activity against atazanavir resistant HIV1 harboring protease L23I/E34Q/K43I/M46I/I50L/G51A/L63P/A71V/V82A/T91A mutant infected in human MT4 cells assessed as reduction in p24 Gag production; type: functional, organism-based; conditions: Human immunodeficiency virus 1, MT4
In short: (§1)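 MT-4 cells (10^5/mL) were exposed to 100 TCID50s of each HIV-1 and treated with drug. Inhibition of p24 Gag protein production was the endpoint for EC50. PI-resistant variants had been selected in vitro by passaging HIV-1 NL4-3 in MT-4 cells under increasing PI (up to 5 μM). Assays were run in duplicate, and values are means of two independent experiments.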

[5] = test system: Human immunodeficiency virus 1; test: Antiviral activity against lopinavir resistant HIV1 harboring protease L10F/V32I/M46I/I47A/A71V/I84V mutant infected in human MT4 cells assessed as inhibition of p24 Gag production; type: functional, organism-based; conditions: Human immunodeficiency virus 1, MT4; in short: as §1
[6] = test system: Human immunodeficiency virus 1; test: Antiviral activity against darunavir resistant HIV1 harboring protease P30 L10I/I15V/K20R/L24I/V32I/M36I/ M46L/L63P/K70Q/V82A/I84V/L89M mutant infected in human MT4 cells assessed as reduction in p24 Gag production; type: functional, organism-based; conditions: Human immunodeficiency virus 1, MT4; in short: as §1
[7] = Selectivity ratio of IC50 for antiviral activity against lopinavir resistant HIV1 harboring protease L10F/V32I/M46I/I47A/A71V/I84V mutant infected in human MT4 cells to IC50 for antiviral activity against wild-type HIV1 NL4-3; type: functional
[8] = Selectivity ratio of IC50 for antiviral activity against atazanavir resitant HIV1 harboring protease L23I/E34Q/K43I/M46I/I50L/G51A/L63P/A71V/V82A/T91A mutant infected in human MT4 cells to IC50 for antiviral activity against wild-type HIV1 NL4-3; type: functional
[9] = Selectivity ratio of IC50 for antiviral activity against darunavir resistant HIV1 P30 harboring protease L10I/I15V/K20R/L24I/V32I/M36I/ M46L/L63P/K70Q/V82A/I84V/L89M mutant infected in human MT4 cells to IC50 for antiviral activity against wild-type HIV1 NL4-3; type: functional

Chain of Protease (Q9YQ12 whole entry): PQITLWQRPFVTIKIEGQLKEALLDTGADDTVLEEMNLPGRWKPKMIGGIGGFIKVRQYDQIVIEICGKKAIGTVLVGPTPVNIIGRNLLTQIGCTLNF

| Structure (SMILES) | Ki [1] [nM] | IC50 [2] [nM] | IC50 [3] [nM] | IC50 [4] [nM] | IC50 [5] [nM] | IC50 [6] [nM] | Ratio IC50 [7] | Ratio IC50 [8] | Ratio IC50 [9] |
| --- | --- | --- | --- | --- | --- | --- | --- | --- | --- |
| CC(C)CN(C[C@@H](O)[C@H](Cc1cccc(F)c1)NC(=O)OC1C[C@@H]2CO[C@@H]3OC1C[C@H]23)S(=O)(=O)c1ccc2nc(NC3CC3)sc2c1 (stereo partly drawn) | 0.008 | 1.28 |  |  |  |  |  |  |  |
| CC(C)CN(C[C@@H](O)[C@H](Cc1ccc(F)cc1)NC(=O)O[C@H]1C[C@H]2CO[C@H]3OC1C[C@@H]23)S(=O)(=O)c1ccc2nc(NC3CC3)sc2c1 | 0.036 | 0.4 |  |  |  |  |  |  |  |
| COC(=O)N[C@H](C(=O)N[C@@H](Cc1ccccc1)[C@@H](O)CN(Cc1ccc(-c2ccccn2)cc1)NC(=O)[C@@H](NC(=O)OC)C(C)(C)C)C(C)(C)C [ATAZANAVIR] |  |  | 4 | > 1000 | 430 | > 1000 | 107 |  |  |
| CC(C)CN(C[C@@H](O)[C@H](Cc1cc(F)cc(F)c1)NC(=O)OC1C[C@@H]2CO[C@@H]3OC1C[C@H]23)S(=O)(=O)c1ccc2nc(NC3CC3)sc2c1 (stereo partly drawn) | 0.054 | 0.086 | 0.034 | 0.21 | 4.3 | 4.5 | 127 | 6.3 | 133 |
| CC(C)CN(C[C@@H](O)[C@H](Cc1ccc(F)cc1)NC(=O)OC1C[C@@H]2CO[C@@H]3OC1C[C@H]23)S(=O)(=O)c1ccc2nc(NC3CC3)sc2c1 (stereo partly drawn) | 0.002 | 0.46 |  |  |  |  |  |  |  |
| COc1ccc(S(=O)(=O)N(CC(C)C)C[C@@H](O)[C@H](Cc2ccccc2)NC(=O)O[C@H]2C[C@H]3CO[C@H]4OC2C[C@@H]34)cc1 | 0.034 | 71.7 |  |  |  |  |  |  |  |
| CC(C)CN(C[C@@H](O)[C@H](Cc1cccc(F)c1)NC(=O)O[C@H]1C[C@H]2CO[C@H]3OC1C[C@@H]23)S(=O)(=O)c1ccc2nc(NC3CC3)sc2c1 | 0.024 | 2.7 |  |  |  |  |  |  |  |
| CC(C)CN(C[C@@H](O)[C@H](Cc1cc(F)cc(F)c1)NC(=O)O[C@H]1C[C@H]2CO[C@H]3OC1C[C@@H]23)S(=O)(=O)c1ccc2nc(NC3CC3)sc2c1 | 0.007 | 2.25 |  |  |  |  |  |  |  |
| CC(C)CN(C[C@@H](O)[C@H](Cc1ccccc1)NC(=O)OC1C[C@@H]2CO[C@@H]3OC1C[C@H]23)S(=O)(=O)c1ccc2nc(NC3CC3)sc2c1 (stereo partly drawn) | 0.002 | 3.3 |  |  |  |  |  |  |  |
| CC(C)CN(C[C@@H](O)[C@H](Cc1ccccc1)NC(=O)O[C@H]1C[C@H]2CO[C@H]3OC1C[C@@H]23)S(=O)(=O)c1ccc2nc(NC3CC3)sc2c1 | 0.027 | 1.86 |  |  |  |  |  |  |  |
| COc1ccc(S(=O)(=O)N(CC(C)C)C[C@@H](O)[C@H](Cc2ccccc2)NC(=O)OC2C[C@@H]3CO[C@@H]4OC2C[C@H]34)cc1 (stereo partly drawn) | 0.008 | 38 |  |  |  |  |  |  |  |
| CC(C)CN(C[C@@H](O)[C@H](Cc1ccccc1)NC(=O)O[C@H]1C[C@H]2CO[C@H]3OC1C[C@@H]23)S(=O)(=O)c1ccc2nc(NC(C)C)oc2c1 | 0.047 | 0.3 | 38 | 350 | > 1000 | 640 | >26 | 9.1 | 17 |
| CC(C)CN(C[C@@H](O)[C@H](Cc1ccccc1)NC(=O)OC1C[C@@H]2CO[C@@H]3OC1C[C@H]23)S(=O)(=O)c1ccc2nc(NC(C)C)oc2c1 (stereo partly drawn) | 0.006 | 1.73 |  |  |  |  |  |  |  |
